According to ChEMBL document CHEMBL1121446, “Quantitative structure-pharmacokinetic relationships derived on antibacterial sulfonamides in rats and its comparison to quantitative structure-activity relationships” (J Med Chem, 1980):

Tests used:
Rattus norvegicus [1] = organism: Rattus norvegicus; experiment: Apparent volume of distribution was determined in rat; format: ADME, organism-based; conditions: in vivo
In short: (§1)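 Male Sprague-Dawley rats received the SA sodium salt, 50 mg/kg, into the tail vein within 1 min. Tail-artery blood was sampled over time and plasma separated by centrifugation. Unmetabolized and total SA were assayed by modified Bratton-Marshall before and after hydrolysis of N4 metabolites. ke (or kC,U for unchanged drug) was obtained by computer fitting to a one-compartment model. Vc = dose / extrapolated initial plasma concentration.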

[2] = Total clearance from the body in rat; format: ADME, organism-based; conditions: in vivo, read-out: ClT
Rattus norvegicus [3] = organism: Rattus norvegicus; experiment: Affinity for protein binding expressed as association constant in fresh rat serum; format: ADME, organism-based
In short: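 Sulfapyridines added to freshly prepared rat serum at 100-600 µmol/L in 100 µmol/L steps. Samples ultracentrifuged 10 h at 45000 rpm (g = 150000), 37 °C. Unbound drug in the top protein-free layer measured photometrically by Bratton-Marshall. Total drug measured before centrifugation, with controls correcting for sedimentation of unbound drug. Bound = total − free; Kassoc from a Scatchard plot.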

[4] = Half life in rat; format: ADME, organism-based; conditions: in vivo; in short: as §1
[5] = Overall elimination rate in rat; format: ADME, organism-based; conditions: in vivo, read-out: ke (converted); in short: as §1
[6] = Acid dissociation constant; format: ADME
In short: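 pKa of the sulfapyridine acidic NH measured spectrophotometrically.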

[7] = Renal clearance from the body in rat; format: ADME, organism-based, Kidney; conditions: in vivo, read-out: CL_renal
In short: (§2)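 Drug solutions were infused into rats at 1.9 mL/h, with plasma and urine concentrations measured simultaneously over time. Clearance = urine concentration × urine volume per minute / plasma concentration. Inulin and PAH clearances were also determined. Urine pH was set with NH4Cl (pH 5-6) or NaHCO3 (pH 7.8), compared with normal pH 6.8.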

[8] = First order rate of elimination of unchanged drug in rat; format: ADME, organism-based; conditions: in vivo, read-out: kC,U (converted); in short: as §1
Rattus norvegicus [9] = organism: Rattus norvegicus; experiment: Metabolic clearance from the body in rat; format: ADME, organism-based; conditions: in vivo
In short: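 Metabolic clearance calculated as total clearance minus renal clearance. Plasma levels were measured before and after hydrolysis of N4-acetyl metabolites.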

[10] = Renal clearance from the body; format: ADME, organism-based, Kidney; conditions: in vivo; read-out: CL_renal; in short: as §2
[11] = Half life was determined; format: ADME; conditions: rat

Cc1ccnc(NS(=O)(=O)c2ccc(N)cc2)c1
Vc (Rattus norvegicus [1]): 142.8 mL
clearance [2]: 1.38 mL/min
K ass (Rattus norvegicus [3]): 6606 l M-1
half-life [4]: 1.19 h
k el [5]: 0.000161 s⁻¹
pKa [6]: 9.01

Cc1cc(C)nc(NS(=O)(=O)c2ccc(N)cc2)c1
Vc (Rattus norvegicus [1]): 183 mL
clearance [2]: 1.76 mL/min
K ass (Rattus norvegicus [3]): 5495 l M-1
CL renal [7]: 1.28 mL/min
half-life [4]: 1.2 h
k el [5]: 0.00016 s⁻¹
k el [8]: 0.000117 s⁻¹
ClM (Rattus norvegicus [9]): 0.48 mL/min
pKa [6]: 9.54

Nc1ccc(S(=O)(=O)Nc2ncc(Br)cc2Br)cc1
CL renal [10]: 0.03 mL/min
Vc (Rattus norvegicus [1]): 90.3 mL
clearance [2]: 0.048 mL/min
K ass (Rattus norvegicus [3]): 13800 l M-1
half-life [4]: 21.6 h
k el [5]: 8.89e-06 s⁻¹
k el [8]: 5.56e-06 s⁻¹
ClM (Rattus norvegicus [9]): 0.02 mL/min
pKa [6]: 5.78

Nc1ccc(S(=O)(=O)Nc2ncc(Cl)cc2Cl)cc1
Vc (Rattus norvegicus [1]): 99.2 mL
clearance [2]: 0.05 mL/min
K ass (Rattus norvegicus [3]): 12706 l M-1
CL renal [7]: 0.05 mL/min
half-life [4]: 21.6 h
k el [5]: 8.89e-06 s⁻¹
k el [8]: 8.33e-06 s⁻¹
ClM (Rattus norvegicus [9]): 0.03 mL/min
pKa [6]: 5.98

Cc1cccc(NS(=O)(=O)c2ccc(N)cc2)n1
Vc (Rattus norvegicus [1]): 168.6 mL
clearance [2]: 1.04 mL/min
K ass (Rattus norvegicus [3]): 5129 l M-1
half-life [11]: 1.88 h
k el [5]: 0.000102 s⁻¹
pKa [6]: 9.2

Nc1ccc(S(=O)(=O)Nc2ccc(Br)cn2)cc1
Vc (Rattus norvegicus [1]): 247.1 mL
clearance [2]: 0.116 mL/min
CL renal [7]: 0.04 mL/min
half-life [4]: 24.8 h
k el [5]: 7.78e-06 s⁻¹
k el [8]: 2.78e-06 s⁻¹
ClM (Rattus norvegicus [9]): 0.07 mL/min
pKa [6]: 6.98

Nc1ccc(S(=O)(=O)Nc2ccc(Cl)cn2)cc1
Vc (Rattus norvegicus [1]): 185.5 mL
clearance [2]: 0.099 mL/min
K ass (Rattus norvegicus [3]): 25703 l M-1
CL renal [7]: 0.06 mL/min
half-life [4]: 21.6 h
k el [5]: 8.89e-06 s⁻¹
k el [8]: 5.56e-06 s⁻¹
ClM (Rattus norvegicus [9]): 0.04 mL/min
pKa [6]: 7.04

Cc1ccc(NS(=O)(=O)c2ccc(N)cc2)nc1
Vc (Rattus norvegicus [1]): 234 mL
clearance [2]: 1.15 mL/min
K ass (Rattus norvegicus [3]): 9183 l M-1
half-life [4]: 2.36 h
k el [5]: 8.17e-05 s⁻¹
pKa [6]: 8.95

N#Cc1cccnc1NS(=O)(=O)c1ccc(N)cc1
Vc (Rattus norvegicus [1]): 96.7 mL
clearance [2]: 0.77 mL/min
K ass (Rattus norvegicus [3]): 1820 l M-1
half-life [4]: 1.44 h
k el [5]: 0.000133 s⁻¹
pKa [6]: 5.25

Cc1cnc(NS(=O)(=O)c2ccc(N)cc2)c(C#N)c1
Vc (Rattus norvegicus [1]): 89.7 mL
clearance [2]: 0.47 mL/min
K ass (Rattus norvegicus [3]): 10965 l M-1
half-life [4]: 2.18 h
k el [5]: 8.83e-05 s⁻¹
pKa [6]: 5.35

COc1cccnc1NS(=O)(=O)c1ccc(N)cc1
Vc (Rattus norvegicus [1]): 100.3 mL
clearance [2]: 0.91 mL/min
K ass (Rattus norvegicus [3]): 2399 l M-1
half-life [4]: 1.27 h
k el [5]: 0.000151 s⁻¹
pKa [6]: 8.07

Cc1cccnc1NS(=O)(=O)c1ccc(N)cc1
Vc (Rattus norvegicus [1]): 131 mL
clearance [2]: 1.17 mL/min
K ass (Rattus norvegicus [3]): 1622 l M-1
half-life [4]: 1.29 h
k el [5]: 0.000149 s⁻¹
pKa [6]: 8.74

Nc1ccc(S(=O)(=O)Nc2ccc([N+](=O)[O-])cn2)cc1
Vc (Rattus norvegicus [1]): 192.8 mL
clearance [2]: 0.135 mL/min
K ass (Rattus norvegicus [3]): 20417 l M-1
half-life [4]: 16.5 h
k el [5]: 1.17e-05 s⁻¹
pKa [6]: 5.56

CN(C)c1ccc(NS(=O)(=O)c2ccc(N)cc2)nc1
Vc (Rattus norvegicus [1]): 111.2 mL
clearance [2]: 0.62 mL/min
K ass (Rattus norvegicus [3]): 8511 l M-1
CL renal [7]: 0.43 mL/min
half-life [4]: 2.08 h
k el [5]: 9.25e-05 s⁻¹
k el [8]: 6.39e-05 s⁻¹
ClM (Rattus norvegicus [9]): 0.19 mL/min
pKa [6]: 9.21

Cc1cc(Br)cnc1NS(=O)(=O)c1ccc(N)cc1
Vc (Rattus norvegicus [1]): 142.6 mL
clearance [2]: 0.2 mL/min
K ass (Rattus norvegicus [3]): 5888 l M-1
half-life [4]: 8.15 h
k el [5]: 2.36e-05 s⁻¹
pKa [6]: 7.19

CCOc1cccnc1NS(=O)(=O)c1ccc(N)cc1
Vc (Rattus norvegicus [1]): 98.3 mL
clearance [2]: 0.81 mL/min
K ass (Rattus norvegicus [3]): 4169 l M-1
half-life [4]: 1.4 h
k el [5]: 0.000138 s⁻¹
pKa [6]: 8.2

Nc1ccc(S(=O)(=O)Nc2ncccc2Cl)cc1
Vc (Rattus norvegicus [1]): 147.5 mL
clearance [2]: 0.2 mL/min
K ass (Rattus norvegicus [3]): 13441 l M-1
half-life [4]: 8.66 h
k el [5]: 2.22e-05 s⁻¹
pKa [6]: 6.8

Cc1cc(Cl)cnc1NS(=O)(=O)c1ccc(N)cc1
Vc (Rattus norvegicus [1]): 137.9 mL
clearance [2]: 0.195 mL/min
half-life [4]: 8.15 h
k el [5]: 2.36e-05 s⁻¹
pKa [6]: 7.26

Nc1ccc(S(=O)(=O)Nc2ccccn2)cc1 [SULFAPYRIDINE]
Vc (Rattus norvegicus [1]): 229 mL
clearance [2]: 1.79 mL/min
K ass (Rattus norvegicus [3]): 4592 l M-1
CL renal [7]: 1.33 mL/min
half-life [4]: 1.47 h
k el [5]: 0.000131 s⁻¹
k el [8]: 9.72e-05 s⁻¹
ClM (Rattus norvegicus [9]): 0.46 mL/min
pKa [6]: 8.54
